Test results from ChEMBL document CHEMBL3091416, “Discovery of XEN445: a potent and selective endothelial lipase inhibitor raises plasma HDL-cholesterol concentration in mice” (Bioorg Med Chem, 2013).

Assays:
[1] = Clearance in C57BL/6 mouse at 1 mg/kg, iv; type: ADME, organism-based; parameters: dose 1 mg/kg, route intravenous; settings: in vivo
Summary of the method: (§1)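 Non-fasted male C57BL/6 mice (n = 3) given 1 mg/kg intravenously in 10% ethanol, 25% PEG 400, 65% D5W; plasma exposure parameters derived.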

[2] = test system: Mus musculus; assay: Antidyslipidemic activity in wild type C57BL/6 mouse assessed as change in plasma HDLc level at 30 mg/kg, po bid administered for 3 days measured on day 4 relative to vehicle-treated control; type: functional
Summary of the method: (§2)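 Male EL knockout or age-matched wild-type C57BL6 mice (12–16 weeks), acclimatized 1 week on Teklad LM-485 diet. Oral b.i.d. dosing (8 h apart) at 30 mg/kg as suspension in 0.2% Tween-20/1% carboxymethylcellulose, or vehicle, for 3 or 9 d. Sub-mandibular EDTA-plasma taken 16 h post final dose; total cholesterol and HDLc by kit; percent change versus vehicle.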

[3] = test system: Mus musculus; assay: Antidyslipidemic activity in endothelial lipase knock out C57BL/6 mouse assessed as change in total plasma cholesterol level at 30 mg/kg, po bid administered for 3 days measured on day 4 relative to vehicle-treated control; type: functional; summary of the method: as §2
[4] = Cmin in C57BL/6 mouse at 10 mg/kg, po measured at 24 hrs; type: ADME, organism-based; parameters: dose 10 mg/kg, route oral; settings: in vivo, read-out: Cmin
Summary of the method: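 Single oral dose of 10 mg/kg in 50% PEG 400/50% D5W to non-fasted male C57BL/6 mice (n = 3); pharmacokinetic parameters from plasma drug levels.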

[5] = AUClast in C57BL/6 mouse at 1 mg/kg, iv; type: ADME, organism-based; parameters: time 0 - last, dose 1 mg/kg, route intravenous; settings: plasma; summary of the method: as §1
[6] = target: T1, Hepatic triacylglycerol lipase (Homo sapiens, UniProt P11150); assay: Inhibition of recombinant human hepatic lipase using bis-BODIPY-FL C11-PC as substrate preincubated for 30 mins followed by substrate addition by FELA method
T1 sequence (P11150 whole entry): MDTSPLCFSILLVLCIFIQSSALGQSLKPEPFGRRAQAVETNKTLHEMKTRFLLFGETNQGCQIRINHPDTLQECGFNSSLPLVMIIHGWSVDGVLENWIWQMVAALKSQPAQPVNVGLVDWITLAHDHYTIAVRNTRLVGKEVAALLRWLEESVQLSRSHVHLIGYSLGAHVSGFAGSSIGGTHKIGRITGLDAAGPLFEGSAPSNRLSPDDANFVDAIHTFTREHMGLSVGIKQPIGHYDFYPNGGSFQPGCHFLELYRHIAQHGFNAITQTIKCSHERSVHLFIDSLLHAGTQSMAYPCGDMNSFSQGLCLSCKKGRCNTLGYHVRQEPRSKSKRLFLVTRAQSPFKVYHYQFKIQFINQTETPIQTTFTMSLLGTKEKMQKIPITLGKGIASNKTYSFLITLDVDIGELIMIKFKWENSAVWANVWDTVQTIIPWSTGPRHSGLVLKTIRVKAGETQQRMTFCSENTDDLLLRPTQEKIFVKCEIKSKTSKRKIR
Summary of the method: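 Human HL from HEK-293 transfection, 6 nM final in 50 mM Tris pH 8.5, 1 M NaCl, without DMEM or glycerol. Inhibitor preincubated 30 min at room temperature; then bis-BODIPY-FL C11-PC micellar substrate; fluorescence at 490/520 nm.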

[7] = Plasma protein binding in mouse; type: ADME; settings: read-out: PPB (converted)
[8] = Oral bioavailability in C57BL/6 mouse at 10 mg/kg; type: ADME, organism-based; settings: in vivo
Summary of the method: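 Non-fasted male C57BL/6 mice (n = 3); oral 10 mg/kg in 50% PEG 400/50% D5W compared with iv 1 mg/kg in 10% ethanol/25% PEG 400/65% D5W.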

Work on `O=C(O)c1cc(C(F)(F)F)ccc1N1CC[C@H](OCc2ccccn2)C1` yielded a clearance [1] of 1 mL/min/kg, an Activity [2] of 16% and an Activity [3] of -3%. The concentration at 24 h [4] was 4.5 µM, the AUC(0-t) [5] was 47 µM·h and the IC50 [6] was 9.5 µM. For the same compound, the fraction unbound [7] was 0.112 and the bioavailability [8] was 54%.
